High-throughput results from PubChem.
The list is not random: actives were taken first. Their share in the collection is about 2.9%.
SENP6 inh = inhibitors of human SENP6 protease; Q9GZR1; inhibition, % at 10 µM; AID 2599; Recombinant SENP6 catalytic domain, aminoluciferin luminescence; 1.8% of 330,000 active;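 active = inhibition above about 50% at the single tested dose, limit read from the data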;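 also: plate controls were DMSO wells with enzyme for no effect and DMSO wells lacking enzyme for full effect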
SENP7 inh = SENP7 protease inhibition; Q9BQF6; recombinant SENP7, Z-RLRGG-aminoluciferin luminescence, 40 min; inhibition, % at 5 µM; 1.5% of 330,000 active;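 active = inhibition above about 50% at the single test dose, limit read from the data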;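 also: plate controls were DMSO with enzyme for no effect and no enzyme buffer wells for full effect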
Target sequence (Q9BQF6 706-1050 limits assumed): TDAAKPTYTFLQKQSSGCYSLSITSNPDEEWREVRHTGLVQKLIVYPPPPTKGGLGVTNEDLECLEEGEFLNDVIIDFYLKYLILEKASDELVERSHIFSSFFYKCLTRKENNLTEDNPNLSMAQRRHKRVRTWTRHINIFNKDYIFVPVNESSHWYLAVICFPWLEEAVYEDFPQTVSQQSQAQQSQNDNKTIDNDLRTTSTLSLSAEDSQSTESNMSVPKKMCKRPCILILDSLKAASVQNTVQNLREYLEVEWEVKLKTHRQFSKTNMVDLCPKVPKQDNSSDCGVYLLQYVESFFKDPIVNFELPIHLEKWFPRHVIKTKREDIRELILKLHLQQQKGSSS
SENP8 block-1 = inhibitors of human SENP8 protease | Q96LD8 | recombinant SENP8, Nedd8 substrate fluorescence | inhibition, % at 20 µM | 0.64% of 360,000 active | AID 602440; in the data active = inhibition mostly above about 40%, no sharp cut-off; inactive = mostly below about 27%
SENP1 FRET inh = inhibitors of human SENP1 SUMO protease catalytic domain. Q9P0U3. recombinant SENP1 catalytic domain, CyPet-SUMO1-YPet FRET cleavage. inhibition, % at 10 µM. 0.21% of 360,000 active;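 active = inhibition at least 30% at 10 µM, raw YFP signal under a set limit, fluorescence ratio 0.5 to 1.5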;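 also: 0% = enzyme with DMSO and 100% = no enzyme wells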
Target sequence (Q9P0U3 419-644 limits assumed): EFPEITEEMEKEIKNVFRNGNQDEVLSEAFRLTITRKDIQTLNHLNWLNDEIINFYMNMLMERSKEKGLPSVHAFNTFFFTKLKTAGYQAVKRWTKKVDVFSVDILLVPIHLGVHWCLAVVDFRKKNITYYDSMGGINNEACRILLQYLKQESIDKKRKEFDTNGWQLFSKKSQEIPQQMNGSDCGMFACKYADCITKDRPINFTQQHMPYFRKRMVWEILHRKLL
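Assay system – human recombinant His6-tagged SENP1 catalytic domain enzyme · Input – SENP1 enzyme, 20 pM final · Buffer or medium – Tris pH 8 buffer plus EDTA, NaCl, BME, BSA, NP40, catalase · Schedule – 50 min reaction at room temperature · Technique – FRET read of cyan and yellow fluorescence · Control set – no-enzyme wells low, DMSO-plus-enzyme wells high control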
HSP90 inh = HSP90 refolding inhibition in rabbit reticulocyte lysate. 0.91% of 290,000 active. luciferase refolding luminescence, 3 h. inhibition, % at 5.6 µM;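 active = inhibition above the screen-wide mean plus 3 SD, computed separately per campaign, cut at about 16% in these data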;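 also: 0% = DMSO wells and 100% = 60 µM geldanamycin wells; inhibitors lower the luminescence because luciferase stays unfolded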
SENP8 block-2 = SENP8 protease inhibition | purified SENP8, Z-RLRGG-aminoluciferin cleavage, luminescence | Q96LD8 | AID 2540 | 1.2% of 330,000 active | inhibition, % at 10 µM; in the data active = inhibition above about 50%
* = called active by the depositor; nt = no result shown.

SMILES	SENP6 inh	SENP7 inh	SENP8 block-1	SENP1 FRET inh	HSP90 inh	SENP8 block-2
Cc1ccc(C(=O)N2NC(c3ccc(F)cc3)C3C(=O)N(c4ccc(C)cc4)C(=O)C32)cc1 (centres undefined)	-4	-10	15	5	-5	0
CCOC(=O)N1CCN(C2=C(NS(=O)(=O)c3ccc(NC(C)=O)cc3)C(=O)c3ccccc3C2=O)CC1	50	35	73*	1	4	24
COc1ccccc1N=C(C)C1=C(O)CSC1=O	-10	9	28	-18	2	-6
Cc1ccc(N2C(=O)C3C4C=CC(CC4)C3C2=O)c([N+](=O)[O-])c1 (centres undefined)	-3	-3	15	2	2	0
CCCOC(=O)CCCN1C(=O)/C(=C2\SC(=S)N(CCCC(=O)OCCC)C2=O)SC1=S	-3	-11	38*	2	-1	3
CC1CCN(S(=O)(=O)c2nnc(NC(=O)c3cccc([N+](=O)[O-])c3)s2)CC1	7	1	24	1	-5	-5
CCCCC[n+]1ccn(C2=C([O-])c3ccccc3C(=O)/C2=N\S(=O)(=O)c2ccccc2)c1	25	18	67*	-1	-2	22
c1ccc(-c2csc(Nc3ncccn3)n2)cc1	37	75*	16	2	2	13
O=C(O)c1ccc(N=N/C(=N\Nc2ccc(C(=O)O)cc2)c2ccccc2)cc1	22	-4	45*	4	nt	10
O=C(OCc1ccccc1)c1ccccc1O	15	40	nt	nt	nt	22
CN(Cc1nc2ccccc2c(=O)[nH]1)C(=O)c1cc(C2CC2)nn1-c1ccccc1	-10	-4	-2	-2	nt	-9
O=C(COc1ccccc1F)N1N=C(c2cccs2)CC1c1ccco1 (centres undefined)	-8	-7	-417	0	nt	-4
O=[N+]([O-])c1cccc(-c2noc(-c3cccs3)n2)c1	56*	75*	17	2	-6	34
CC(C)(C)n1nnnc1C(c1ccccc1)N1CCCN(Cc2ccc(F)cc2)CC1 (centres undefined)	nt	nt	32	2	nt	nt
[O-][n+]1c2ccccc2c2n1CCN1CCOC21c1ccc(Cl)cc1 (centres undefined)	10	-3	0	-30	nt	3
CCCC(=O)Nc1ccccc1NC(=O)c1ccc(OCC)cc1	-3	-1	14	4	6	1
CC(C)(C)C(=O)N1CCC2CC1c1cc(Cl)ccc12 (centres undefined)	nt	nt	7	2	nt	nt
COc1cc(SC)ccc1C(=O)Nc1ccc(C)cc1	-13	7	7	1	2	2
COc1ccc(C2C(C(=O)c3ccco3)=C(O)C(=O)N2CC2CCCO2)cc1OC (centres undefined)	0	-3	30	1	9	-7
Cc1cc(-c2nc(-c3ccc(C(C)(C)C)cc3)no2)no1	-1	-13	-9	1	-5	-11
CC(=O)c1coc2c1cc(O)c1ccccc12	3	11	16	-4	4	-8
O=C(COC(=O)c1ccc2c(c1[N+](=O)[O-])C(=O)c1ccccc1C2=O)NC1CC1	38	1	34*	2	2	17
O=[N+]([O-])c1ccc(-c2cnc3ccccc3n2)cc1	19	31	4	-5	0	33
COc1cccc(-c2nc(CS(=O)(=O)CC(=O)Nc3c(C)cccc3C)c(C)o2)c1	3	10	10	-1	72*	1
Cc1cccc2sc(N(CCCN(C)C)C(=O)c3ccc4ncsc4c3)nc12	-4	-2	-3	-19	17*	-5
SMILES	SENP6 inh	SENP7 inh	SENP8 block-1	SENP1 FRET inh	HSP90 inh	SENP8 block-2
N#C/C(=N\Nc1ccc(Cl)cc1)C(N)=S	33	-32	46*	1	2	16
O=C(NCCCN1CCCC1=O)c1cccc(S(=O)(=O)N2CCN(c3ccccc3)CC2)c1	5	3	5	1	-2	3
CCSc1nnc(NC(=O)c2ccccc2)s1	53*	40	-16	0	0	29
CCC(=O)NC(=S)Nc1ccc(-c2nc3ccc(C)cc3s2)cc1	-4	14	-203	-12	-1	8
CCOc1ccc(NC(=O)c2cc3ccccc3cc2O)cc1	45	68*	-26	-28	1	23
CCc1ccc2c(c1)c(N=NC1=NC(=O)CS1)c(O)n2C	5	6	40*	5	3	3
CCOC(=O)N=Nc1c2ccccc2c2nc3no[nH]c3nc12	62*	31	94*	2	6	31
Cc1cc(C(=O)Cn2nc(C(=O)O)c3ccccc3c2=O)c(C)n1-c1ccc(F)cc1	-22	0	4	1	17*	-12
Cc1ccc(N=c2c([N+](=O)[O-])nn(-c3ccc4c(c3)OCCO4)n2O)c(Cl)c1	1	5	nt	nt	17*	8
Cc1c(/C(O)=C2\C(=O)C(=O)N(CCCN(C)C)C2c2ccccc2)cnn1-c1ccccc1 (centres undefined)	-7	0	-18	0	42*	0
COCCN(Cc1nc2ccccc2c(=O)[nH]1)C(=O)COc1cccc(C(C)=O)c1	9	-2	0	0	nt	15
C=CCSc1nnc(NC(=O)CCNC(=O)c2ccccc2Cl)s1	nt	nt	4	0	nt	nt
Cc1cc(C)c(Nc2cc(S(=O)(=O)O)c(N)c3c2C(=O)c2ccccc2C3=O)c(C)c1	nt	nt	48*	-28	-1	nt
COc1ccc(OC)c(S(=O)(=O)NC(=O)C2(C)CCN2C(=O)Cc2ccccc2Cl)c1 (centres undefined)	nt	nt	12	2	nt	nt
Cc1cccc(COc2ccc(/C=N/NC(=O)c3nnn(-c4nonc4N)c3COc3ccc(F)cc3)cc2)c1	-41	-9	-138	4	16*	-12
Nc1ccc2c(c1)C(=O)c1ccc(Cl)cc1-2	nt	nt	23	-2	nt	nt
Cc1cccc(NC(=O)/C=C/c2ccc(Cl)cc2)n1	84*	86*	-1	4	3	68*
CC1=NN(c2ccccc2)C(=O)C1	-8	-3	49*	3	5	-5
Cc1cc(/C=C2\SC(=S)N(C)C2=O)c(C)n1-c1ccccc1O	87*	77*	-1	-33	nt	70*
O=C(CCC1CCCCC1)Nc1cccnc1	-8	-13	36*	4	-1	-23
O=C(CC1Nc2ccccc2NC1=O)c1ccccc1 (centres undefined)	72*	20	nt	nt	-3	59*
